Data from paper PMC3539145 (Scientific Reports, 2013).

Experiments:
HEK 293 cells = assay: Cell viability of native HEK 293 cells; type: cell-based, human
Summary of the method: (§1)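 Native HEK 293 cells and HEK 293 cells transfected with V5/His-tagged rat AC (pEF6 vector) and selected with G418 (0.3 mg/mL) are exposed to graded test-compound concentrations added in DMSO (final 0.1%). Cells are harvested, spun at 800xg for 10 min and resuspended in PBS. They are mixed 1:1 with 0.4% Trypan blue for 1 min, and viable cells are counted on a hemocytometer. Mean ± s.e.m., n = 4.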

SW403 cells [1] = assay: SW403 cell viability; type: cell-based, human; conditions: for interaction with taxol on SW403 cell viability / interaction with 5-FU on SW403 cell viability: isobolographic analyses; for interaction with 5-FU on SW403 cell viability: 5-FU 0.3 µM; for change in SW403 cell viability: single treatment, 3 μM, 3 h
Summary of the method: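 SW403 cells (2×10^5) are seeded the day before and treated in serum-free DMEM with test compound (0.1–100 µM) plus a partner drug (for 5-FU, 0.3 µM). Additions are repeated every 24 h over 72 h. Viability is read by Trypan blue exclusion on a hemocytometer. Interaction is assessed isobolographically, comparing experimental EC50 with the theoretical EC50 from the isobole equation.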

SW403 cells [2] = assay: Ceramide levels in SW403 cells; type: cell-based, human; conditions: 3 μM, 3 h
Summary of the method: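 SW403 human colon adenocarcinoma cells are grown in DMEM with 10% FBS at 37°C and 5% CO2. They are treated with test compound at 3 µM, or with vehicle (0.1% DMSO in DMEM), for 3 h. Ceramide species, including d18:1/14:0, 16:0 and 18:0, are identified and quantified by LC/MS. Values are compared with vehicle by one-way ANOVA with Tukey's test.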

[3] = target: human thymidylate synthase (h-TS) (Homo sapiens, UniProt P04818); assay: Human thymidylate synthase activity; type: biochemical
Sequence of human thymidylate synthase (h-TS) (P04818 whole entry): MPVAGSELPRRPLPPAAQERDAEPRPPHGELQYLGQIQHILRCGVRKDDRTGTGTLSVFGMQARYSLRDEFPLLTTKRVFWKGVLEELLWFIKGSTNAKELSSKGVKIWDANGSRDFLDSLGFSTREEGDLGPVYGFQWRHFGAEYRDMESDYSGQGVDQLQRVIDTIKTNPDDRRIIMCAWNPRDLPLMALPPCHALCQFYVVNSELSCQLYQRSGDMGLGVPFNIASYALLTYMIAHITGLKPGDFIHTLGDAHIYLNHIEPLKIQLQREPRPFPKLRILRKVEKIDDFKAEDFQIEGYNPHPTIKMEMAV

AC [4] = target: T1, AC (Mus musculus, UniProt Q9WV54); assay: AC activity measured ex vivo in mouse tissues after i.p. injection; design: species or system mice; conditions: for AC activity in mouse lungs and brain cortex: 10 or 30 mg-kg^−1 i.p., ex vivo 2 h after injection
T1 sequence (Q9WV54 19-394): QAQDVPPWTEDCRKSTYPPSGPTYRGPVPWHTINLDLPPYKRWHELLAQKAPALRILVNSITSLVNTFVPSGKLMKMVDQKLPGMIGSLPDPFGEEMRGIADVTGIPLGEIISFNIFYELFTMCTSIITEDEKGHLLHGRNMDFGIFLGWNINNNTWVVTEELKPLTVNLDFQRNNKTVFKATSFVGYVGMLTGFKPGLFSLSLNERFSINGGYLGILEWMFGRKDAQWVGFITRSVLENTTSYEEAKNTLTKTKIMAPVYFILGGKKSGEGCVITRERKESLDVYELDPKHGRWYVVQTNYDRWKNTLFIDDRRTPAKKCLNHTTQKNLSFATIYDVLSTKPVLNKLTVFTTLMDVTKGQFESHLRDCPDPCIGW
Summary of the method: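 Male Swiss Webster mice (20–35 g) received test compound at 10 or 30 mg-kg−1 i.p. (1 ml-kg−1) in 15% polyethylene glycol/15% Tween-80/70% saline. Mice were killed by cervical dislocation 2 h after dosing. Lungs and brain cortex were frozen in liquid nitrogen and stored at −80°C. AC activity was measured ex vivo. Data are mean ± s.e.m., n = 6.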

[5] = tested on: AC-overexpressing HEK 293 cells; assay: Cell viability of AC-overexpressing HEK 293 cells; type: cell-based, human
Summary of the method: as §1

AC [6] = target: T2, AC (Homo sapiens, UniProt Q13510); assay: AC activity in lysates of treated intact SW403 cells; type: cell-based
T2 sequence (Q13510 22-395): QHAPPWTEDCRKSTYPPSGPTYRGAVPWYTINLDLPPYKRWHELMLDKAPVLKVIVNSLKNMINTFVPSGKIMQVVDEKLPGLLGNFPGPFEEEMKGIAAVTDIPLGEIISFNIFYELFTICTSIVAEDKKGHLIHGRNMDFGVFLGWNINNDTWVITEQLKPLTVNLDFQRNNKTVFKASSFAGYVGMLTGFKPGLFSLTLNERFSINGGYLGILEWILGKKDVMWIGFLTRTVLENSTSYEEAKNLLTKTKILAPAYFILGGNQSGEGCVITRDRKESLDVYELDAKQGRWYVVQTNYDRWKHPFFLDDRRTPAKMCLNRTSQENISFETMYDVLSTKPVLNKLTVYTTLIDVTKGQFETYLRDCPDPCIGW
Summary of the method: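 Intact cells were exposed to test compound at 0.3–10 µM, with AC activity read 3 h later in cell lysates. A time course used 3 µM over various intervals. Vehicle was 0.1% DMSO in DMEM. SW403 cells were grown in DMEM with 10% FBS at 37°C, 5% CO2. Data are mean ± s.e.m., n = 3–6, each assay in duplicate.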

AC [7] = target: T2, AC; assay: AC activity in lysates of treated intact LNCaP cells; type: cell-based; conditions: 0.3–10 µM for 3 h; 3 µM for various time intervals
[8] = tested on: mouse tissues (lungs and cerebral cortex); assay: Ceramide levels in mouse tissues after i.p. injection; type: in vivo; conditions: mice, 10 or 30 mg-kg^−1 i.p., lungs and brain cortex, 2 h
Summary of the method: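 Male Swiss Webster mice (20–35 g) receive test compound i.p. (10 or 30 mg-kg−1; 1 ml-kg−1) in 15% PEG, 15% Tween-80 and 70% saline, or vehicle alone. They are killed by cervical dislocation 2 h later. Lungs and cerebral cortex are snap-frozen in liquid nitrogen, stored at −80°C, and ceramide is measured by LC/MS. Mean ± s.e.m., n = 6.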

AC [9] = conditions: read-out: AC IC50; in vitro, in keratinocytes; cited from earlier work
[10] = Homo sapiens, HEK293, 24 h, read-out: EC50 (cell death / cell viability)

## CCCC[C@@H](C)[C@@H](OC(=O)C[C@@H](CC(=O)O)C(=O)O)[C@H](C[C@@H](C)C[C@H](O)CCCC[C@@H](O)C[C@H](O)[C@H](C)N)OC(=O)C[C@@H](CC(=O)O)C(=O)O [FB1, fumonisin B1]
HEK 293 cells; HEK 293 cells, combination of carmofur plus FB1, Trypan blue
  effect of FB1 on carmofur induced cell death: does not decrease carmofur induced cell death

## CCCCCCNC(=O)n1cc(C(F)(F)F)c(=O)[nH]c1=O [ARN398, 5-trifluoromethyl-N-hexyl-2,4-dioxo-pyrimidine-1-carboxamide]
SW403 cells [1]
  interaction with taxol on SW403 cell viability: Super-additive effects
  interaction with 5-FU on SW403 cell viability: acted synergistically
  change in SW403 cell viability: did not result in any statistically detectable change
SW403 cells [2]
  ceramide levels in SW403 cells: increased ceramide levels
[3]
  IC50: 1340 ± 268 µM

## CCCCCCNC(=O)n1ccc(=O)[nH]c1=O [ARN080, N-hexyl-2,4-dioxo-pyrimidine-1-carboxamide]
AC [4]; mice
  AC activity in mouse lungs and brain cortex: substantially reduced
AC [4]; mouse, ip, 2 h, read-out: median inhibitory dose, ID50 (AC activity in vivo)
  ED50: ~10 mg/kg
SW403 cells [1]
  interaction with taxol on SW403 cell viability: Super-additive effects
  interaction with 5-FU on SW403 cell viability: acted synergistically
  change in SW403 cell viability: did not result in any statistically detectable change
SW403 cells [2]
  ceramide levels in SW403 cells: increased ceramide levels
[3]
  IC50: 196 ± 27 µM

## CCCCCCNC(=O)n1cc(C)c(=O)[nH]c1=O [ARN081, N-hexyl-5-methyl-2,4-dioxo-pyrimidine-1-carboxamide]
[3]
  IC50: 762 ± 123 µM

## CCCCCCNC(=O)n1cc(Cl)c(=O)[nH]c1=O [ARN082, 5-chloro-N-hexyl-2,4-dioxo-pyrimidine-1-carboxamide]
[3]
  IC50: 496 ± 82 µM

## CCCCCCNC(=O)n1cc(F)c(=O)[nH]c1=O [Carmofur, 1-hexylcarbamoyl-5-fluorouracil]
[5]; HEK 293-AC vs native HEK 293, 24 h
  EC50 in AC-overexpressing cells relative to native cells: 50 fold
[5]; [10]
  EC50: 66 µM
AC [4]; mice
  AC activity in mouse lungs and brain cortex: dose-dependent inhibition
AC [6]; 0.3–10 µM for 3 h, 3 µM for various time intervals
  AC activity in SW403 cells: concentration- and time-dependent reduction
HEK 293 cells; [10]
  EC50: 1.4 µM
AC [7]
  AC activity in LNCaP cells: inhibits AC
[8]
  tissue ceramide content: increases in tissue ceramide content
[3]
  IC50: 1210 ± 190 µM

## CCCCCCCCCCCCCC(=O)N[C@H](CO)[C@H](O)c1ccc([N+](=O)[O-])cc1 [Compound B13, (1R, 2R)-2-(N-tetradecanoylamino)-1-(4-nitrophenyl)-1,3-propanediol]
AC [9]
  IC50: ~10 µM

## O=c1[nH]cc(F)c(=O)[nH]1 [Compound 5-FU, 5-fluorouracil, reference compound]
AC [4]; mice, 30 mg-kg^−1 i.p., 2 h, lungs (Figure 3A)
  AC activity in mouse tissue: no statistically detectable effect
AC [6]; 3 μM, 3 h
  AC activity in SW403 cells: did not cause any detectable changes
SW403 cells [2]
  ceramide levels in SW403 cells: did not cause any detectable changes
